Experimental data pooled from the literature.
Each line is one published result; the experiments were not run side by side.
Target: High affinity nerve growth factor receptor (NTRK1, Homo sapiens, UniProt P04629)

Compound | assay | conditions | endpoint | value
O=C(Nc1ccc2[nH]ncc2c1)c1cccc(NC(=S)Nc2ccc(F)cc2F)c1 | enzyme activity, inhibitor, FRET | 1 µM | inhibition | 67.3%
CN([C@@H]1CCc2c(CC(=O)O)c3cc(S(C)(=O)=O)ccc3n2C1)S(=O)(=O)c1ccc(F)cc1 | cell-free assay, competition with immobilised ligand | 1 µM | remaining binding | 100%
COc1cc(/C=C/C(=O)CC(=O)/C=C/c2ccc(O)c(OC)c2)ccc1O | enzyme activity, inhibitor | 1 µM | activity vs control | 93%
CN(C)C1CCN(CC#Cc2nn(C3CCCC3)c3nc(NCc4ccccc4)ncc23)C1 (centres unmarked) | enzyme activity, inhibitor, FRET | 1 µM | inhibition | 17%
Cc1cnc(NC2CCOCC2)nc1-n1cnc(C(=O)NC(CN)c2cc(F)cc(Cl)c2)c1 (centres unmarked) | enzyme activity, inhibitor, radiometric | 1 µM | remaining activity | 100%
Cc1sc(C(=O)NC2COC2)cc1-n1cc(NC(=O)Nc2c(F)cccc2Cl)cn1 | enzyme activity, inhibitor | 10 µM | remaining activity | 81%
CN(C)C(=O)Cn1cc(-c2nc(C3(c4ccc(-c5cnc(N)nc5)cc4)CC3)no2)cn1 | cell-free assay, competition with immobilised ligand | 1 µM | remaining binding | 100%
CN1CCN(CC(=O)Nc2cccc(C(=O)Nc3ccc4[nH]ncc4c3)c2)CC1 | enzyme activity, inhibitor, FRET | 1 µM | inhibition | 14.1%
CCN(CC)CCNC(=O)c1c(C)[nH]c(/C=C2\C(=O)Nc3ccc(F)cc32)c1C | enzyme activity, inhibitor | 0.1 µM | remaining activity | 19%
O=C(Nc1ccc(F)cc1)Nc1cccc(C(=O)Nc2ccc3[nH]ncc3c2)c1 | enzyme activity, inhibitor, FRET | 1 µM | inhibition | 63.2%
C[C@@H]1CN(c2cc(-c3n[nH]c4ccc(OC5(C)CC5)cc34)ncn2)C[C@H](C)O1 | cell-free assay, competition with immobilised ligand | 0.1 µM | remaining binding | 73%
N#CCCc1ccc2c(c1)-c1[nH]c3ccc([N+](=O)[O-])cc3c1CC(=O)N2 | cell-free assay | 0.5 µM | remaining signal | 115%
O=C(Nc1cccc(C(=O)Nc2ccc3[nH]ncc3c2)c1)Nc1ccccc1Cl | enzyme activity, inhibitor, FRET | 1 µM | inhibition | 37.7%
COc1cc(Nc2cnc(C#N)c(O[C@H](C)CN(C)C)n2)ncc1-c1cnn(C)c1 | enzyme activity, inhibitor, radiometric | 10 µM | remaining activity | 28%
COc1ccc2c(c1)O[C@H](c1ccc(OC)c(OC)c1)C[C@@H]2NC(=O)C1(c2ccc3c(c2)OC(F)(F)O3)CC1 | cell-free assay, competition with immobilised ligand | 1 µM | remaining binding | 100%
Cc1ccc(NC(=O)c2ccc(C)c(C(F)(F)F)c2)cc1C#Cc1nn(C2CCC(O)CC2)c2ncnc(N)c12 (centres unmarked) | cell-free assay | 10 µM | remaining signal | 72%
CO[C@@H](C)c1c(Nc2ccc([C@H](N(C)C(=O)C3CCS(=O)(=O)CC3)C(F)(F)F)cc2)cnc2cc(Cl)nn12 | cell-free assay, competition with immobilised ligand | 1 µM | remaining binding | 80%
CC(C)(C)c1nc(-c2cccc(NS(=O)(=O)c3c(F)cccc3F)c2F)c(-c2ccnc(N)n2)s1 | enzyme activity, inhibitor, radiometric | 1 µM | remaining activity | 78%
Nc1cnc(N2CCc3cc(S(=O)(=O)Nc4c(F)cc(Cl)cc4F)cc(N4CCCC4=O)c32)nc1 | cell-free assay, competition with immobilised ligand | 1 µM | remaining binding | 100%
O=C(Nc1ccc2[nH]ncc2c1)c1cccc(NC(=S)Nc2cc(C(F)(F)F)cc(C(F)(F)F)c2)c1 | enzyme activity, inhibitor, FRET | 1 µM | inhibition | 51.3%
